Experimental data: ChEMBL document CHEMBL4190220, “Withanolides from Aeroponically Grown Physalis peruviana and Their Selective Cytotoxicity to Prostate Cancer and Renal Carcinoma Cells” (J Nat Prod, 2017)
The source made the active and inactive calls. The rule behind the calls is not given here.

Key:
CWR22R [1] = assay: Cytotoxicity against human 22Rv1 cells assessed as reduction in cell viability after 72 hrs by CellTiter96 AQueous one solution cell proliferation assay; format: functional, cell-based; details: 22Rv1, 72 h
Method in brief: (§1)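 MTS viability in RPMI with 5% fetal calf serum, 2.0 mM L-glutamine, nonessential amino acids, 1.0 mM pyruvate, penicillin/streptomycin, 10 mM HEPES and 2-mercaptoethanol. Cells were seeded at 10 000 (LNCaP) or 5000 (others) and grown overnight at 37 °C. Serial dilutions in DMSO went into triplicate wells for 72 h. MTS was read at 490 nm after 2 h. IC50 ± SD from dose–response curves, at least three independent experiments.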

SK-MEL-28 [2] = assay: Cytotoxicity against human SK-MEL-28 cells assessed as reduction in cell viability after 72 hrs by CellTiter96 AQueous one solution cell proliferation assay; format: functional, cell-based; details: SK-MEL-28, 72 h
Method in brief: (§2)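 MTS viability in DMEM with 5% fetal calf serum, 2.0 mM L-glutamine, nonessential amino acids, 1.0 mM pyruvate, penicillin/streptomycin, 10 mM HEPES and 2-mercaptoethanol. 5000 cells were grown overnight at 37 °C. Serial DMSO dilutions went into triplicate wells for 72 h. MTS absorbance was read at 490 nm after 2 h. IC50 ± SD from at least three independent dose–response experiments.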

M14 [3] = assay: Cytotoxicity against human M14 cells assessed as reduction in cell viability after 72 hrs by CellTiter96 AQueous one solution cell proliferation assay; format: functional, cell-based; details: M14, 72 h; method in brief: as §2
HFF [4] = assay: Cytotoxicity against HFF cells assessed as reduction in cell viability after 72 hrs by CellTiter96 AQueous one solution cell proliferation assay; format: cell-based; details: Homo sapiens; method in brief: as §1
LNCaP [5] = assay: Cytotoxicity against human LNCAP cells assessed as reduction in cell viability after 72 hrs by CellTiter96 AQueous one solution cell proliferation assay; format: functional, cell-based; method in brief: as §1
ACHN [6] = assay: Cytotoxicity against human ACHN cells assessed as reduction in cell viability after 72 hrs by CellTiter96 AQueous one solution cell proliferation assay; format: functional, cell-based; method in brief: as §1
CWR22R [7] = assay: Cytotoxicity against human 22Rv1 cells assessed as reduction in cell viability up to 5 uM after 72 hrs by CellTiter96 AQueous one solution cell proliferation assay; format: functional, cell-based
Method in brief: (§3)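 Cells in RPMI with 5% fetal calf serum, glutamine, nonessential amino acids, pyruvate, HEPES, 2-mercaptoethanol and antibiotics. Seeded at 10 000 (LNCaP) or 5000 (others) and grown overnight at 37 °C, then exposed to compound in DMSO, triplicate wells, 72 h. Read by MTS at 490 nm after 2 h. % cytotoxicity = (A medium − A treatment)/A medium × 100.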

M14 [8] = assay: Cytotoxicity against human M14 cells assessed as reduction in cell viability up to 5 uM after 72 hrs by CellTiter96 AQueous one solution cell proliferation assay; format: functional, cell-based
Method in brief: (§4)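 Melanoma cells in DMEM-based medium (5% fetal calf serum, glutamine, nonessential amino acids, pyruvate, HEPES, 2-mercaptoethanol, antibiotics). 5000 cells were grown overnight at 37 °C, then exposed to compound in DMSO in triplicate wells for 72 h. MTS absorbance at 490 nm after 2 h. % cytotoxicity = (A medium − A treatment)/A medium × 100.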

LNCaP [9] = assay: Cytotoxicity against human LNCAP cells assessed as reduction in cell viability up to 5 uM after 72 hrs by CellTiter96 AQueous one solution cell proliferation assay; format: functional, cell-based; method in brief: as §3
HFF [10] = assay: Cytotoxicity against HFF cells assessed as reduction in cell viability up to 5 uM after 72 hrs by CellTiter96 AQueous one solution cell proliferation assay; format: cell-based; details: human; method in brief: as §3
ACHN [11] = assay: Cytotoxicity against human ACHN cells assessed as reduction in cell viability up to 5 uM after 72 hrs by CellTiter96 AQueous one solution cell proliferation assay; format: functional, cell-based; method in brief: as §3
SK-MEL-28 [12] = assay: Cytotoxicity against human SK-MEL-28 cells assessed as reduction in cell viability up to 5 uM after 72 hrs by CellTiter96 AQueous one solution cell proliferation assay; format: functional, cell-based; method in brief: as §4

Row | SMILES | IC50 (CWR22R [1]) [nM] | IC50 (SK-MEL-28 [2]) [nM] | IC50 (M14 [3]) [nM] | IC50 (HFF [4]) [nM] | IC50 (LNCaP [5]) [nM] | IC50 (ACHN [6]) [nM] | Activity (CWR22R [7]) | Activity (M14 [8]) | Activity (LNCaP [9]) | Activity (HFF [10]) | Activity (ACHN [11]) | Activity (SK-MEL-28 [12])
1 | CC1=C(C)C(=O)O[C@@H]([C@](C)(O)[C@]2(O)CC[C@@]3(O)[C@@H]4CC=C5CC=CC(=O)[C@]5(C)[C@H]4CC[C@]23C)C1 [WITHANOLIDE F] | 70 | > 2000 | > 2000 | > 2000 | 130 | > 2000 | – | – | – | – | – | –
2 | CC1=C(C)C(=O)O[C@@H]([C@](C)(O)[C@]2(O)CC[C@@]3(O)[C@@H]4CC=C5[C@@H](O)C=CC(=O)[C@]5(C)[C@H]4CC[C@]23C)C1 | 70 | > 2000 | > 2000 | > 2000 | 110 | 1000 | – | – | – | – | – | –
3 | CC(=O)OC[C@]12CC[C@H]3[C@@H](C[C@H]4O[C@]45CC=CC(=O)[C@]35C)[C@]1(O)CC[C@@]2(O)[C@@](C)(O)[C@H]1CC(C)=C(C)C(=O)O1 | 30 | > 2000 | > 2000 | > 2000 | – | 570 | – | – | – | – | – | –
4 | CC1=C(C)[C@H](O)[C@H]([C@](C)(O)[C@]2(O)CC[C@@]3(O)[C@@H]4C[C@H]5O[C@]56CC=CC(=O)[C@]6(C)[C@H]4CC[C@]23C)OC1=O | 890 | > 2000 | > 2000 | > 2000 | > 2000 | > 2000 | – | – | – | – | – | –
5 | C[C@H]1C(=O)OC[C@H]1C[C@@H](O)[C@](C)(O)[C@]1(O)CC[C@@]2(O)[C@@H]3CC=C4CC=CC(=O)[C@]4(C)[C@H]3CC[C@]12C | – | – | – | – | – | – | inactive | inactive | inactive | Non-Toxic | inactive | inactive
6 | C[C@H]1C(=O)OC[C@H]1C[C@@H](O)[C@](C)(O)[C@H]1CC[C@@]2(O)[C@@H]3CC=C4CC=CC(=O)[C@]4(C)[C@H]3CC[C@]12C | – | – | – | – | – | – | inactive | inactive | inactive | Non-Toxic | inactive | inactive
7 | C[C@H]1C(=O)OC[C@H]1C[C@@H](O)[C@](C)(O)[C@]1(O)CC[C@@]2(O)[C@@H]3CC=C4C=CCC(=O)[C@]4(C)[C@H]3CC[C@]12C | – | – | – | – | – | – | inactive | inactive | inactive | Non-Toxic | inactive | inactive
8 | CC1=C(C)C(=O)O[C@@H]([C@](C)(O)[C@]2(O)CC[C@@]3(O)[C@@H]4C[C@H]5O[C@]56[C@@H](O)C=CC(=O)[C@]6(C)[C@H]4CC[C@]23C)C1 | 90 | > 2000 | > 2000 | > 2000 | 160 | > 2000 | – | – | – | – | – | –
9 | CC1=C(C)[C@H](O)[C@H]([C@](C)(O)[C@H]2CC[C@@]3(O)[C@@H]4C[C@H]5O[C@]56CC=CC(=O)[C@]6(C)[C@H]4CC[C@]23C)OC1=O | – | – | – | – | – | – | inactive | inactive | inactive | Non-Toxic | inactive | inactive
10 | C[C@H]1C(=O)OC[C@H]1C[C@@H](O)[C@](C)(O)C1=CC[C@H]2[C@@H]3C[C@H]4O[C@]45CC=CC(=O)[C@]5(C)[C@H]3CC[C@]12C | – | – | – | – | – | – | inactive | inactive | inactive | Non-Toxic | inactive | inactive
11 | C[C@H]1C(=O)OC[C@H]1C[C@@H](O)[C@](C)(O)[C@]1(O)CC[C@@]2(O)[C@@H]3C[C@H]4O[C@]45CC=CC(=O)[C@]5(C)[C@H]3CC[C@]12C | – | – | – | – | – | – | inactive | inactive | inactive | Non-Toxic | inactive | inactive
12 | CC1=C(C)C(=O)O[C@@H]([C@](C)(O)C2=CC[C@@]3(O)[C@@H]4C[C@H]5O[C@]56CC=CC(=O)[C@]6(C)[C@H]4CC[C@]23C)C1 | – | – | – | – | – | – | inactive | inactive | inactive | Non-Toxic | inactive | inactive
13 | CC1=C(C)C(=O)O[C@@H]([C@](C)(O)[C@]2(O)CC[C@@]3(O)[C@@H]4C[C@H](Cl)[C@]5(O)[C@@H](O)C=CC(=O)[C@]5(C)[C@H]4CC[C@]23C)C1 | – | – | – | – | – | – | inactive | inactive | inactive | Non-Toxic | inactive | inactive
14 | C[C@H]1C(=O)OC[C@H]1C[C@@H](O)[C@](C)(O)[C@@]1(O)CC[C@@]2(O)[C@@H]3CC=C4CC=CC(=O)[C@]4(C)[C@H]3CC[C@]12C | – | – | – | – | – | – | inactive | inactive | inactive | Non-Toxic | inactive | inactive
15 | CO[C@]12CC=CC(=O)[C@]1(C)[C@H]1CC[C@]3(C)[C@](O)([C@@](C)(O)[C@H]4CC(C)=C(C)C(=O)O4)CC[C@@]3(O)[C@@H]1C[C@H]2O | – | – | – | – | – | – | inactive | inactive | inactive | Non-Toxic | inactive | inactive
16 | CC1=C(C)C(=O)O[C@@H]([C@](C)(O)C2=CC[C@@]3(O)[C@@H]4C[C@H]5O[C@]56[C@@H](O)C=CC(=O)[C@]6(C)[C@H]4CC[C@]23C)C1 | – | – | – | – | – | – | inactive | inactive | inactive | Non-Toxic | inactive | inactive
17 | C[C@H]1C(=O)O[C@@H]([C@](C)(O)[C@H]2CC[C@@]3(O)[C@@H]4CC=C5CC=CC(=O)[C@]5(C)[C@H]4CC[C@]23C)[C@@H](O)[C@@H]1CO | – | – | – | – | – | – | inactive | inactive | inactive | Non-Toxic | inactive | inactive
18 | CC1=C(C)C(=O)O[C@@H]([C@](C)(O)[C@]2(O)CC[C@@]3(O)[C@@H]4C[C@@H](O)[C@@]5(O)CC=CC(=O)[C@]5(C)[C@H]4CC[C@]23C)C1 | – | – | – | – | – | – | inactive | inactive | inactive | Non-Toxic | inactive | inactive
19 | COc1cccc2c1C(=O)c1c(O)c3c(c(O)c1C2=O)C[C@@](O)(C(=O)CO)C[C@@H]3O[C@H]1C[C@H](N)[C@H](O)[C@H](C)O1 [DOXORUBICIN] | 20 | 250 | 90 | – | 20 | 20 | – | – | – | – | – | –
20 | CC1=C(C)C(=O)O[C@@H]([C@](C)(O)[C@]2(O)CC[C@@]3(O)[C@@H]4C[C@H](Cl)[C@]5(O)CC=CC(=O)[C@]5(C)[C@H]4CC[C@]23C)C1 | – | – | – | – | – | – | inactive | inactive | inactive | Non-Toxic | inactive | inactive
